Source: ChEMBL document CHEMBL3272082, “Racemic diastereoisomers of 1-amino-2-hydroxycyclopentanecarboxylic acid” (J Med Chem, 1976)
Calls of active or inactive are those of the source. No cut-off for these calls is given here.

Legend:
[1] = Retardation factor of the compound in cyclohexylamine-water-methyl ethyl ketone-1-butanol at 1:2.5:5:5 ratio by paper chromatography; assay type: physicochemical; settings: buffer
Summary of the method: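 Paper chromatography in cyclohexylamine–water–methyl ethyl ketone–1-butanol (1:2.5:5:5). Rf values compared with allothreonine and threonine run in the same system.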

Jensen sarcoma [2] = assay: Inhibition of growth of rat Jensen sarcoma cells assessed as new cells at 50 ug/ml after 72 hrs in presence of 26 ug/ml serine (reference value: 100%); assay type: functional; parameters: scale not given: the % may be the effect or the level left
Summary of the method: (§1)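 Jensen sarcoma cells seeded at 400000 cells/flask in replicate flasks in McCoy's 7a medium with 10% fetal calf serum, gassed with 8% CO2–92% air, 37°, 24 hr, then counted for zero time. Medium replaced with fresh medium containing analog at 50 μg/ml, with threonine added as listed and serine in medium at 26 μg/ml. Medium renewed at 48 hr. New cells counted at 72 hr, expressed as % of control in normal medium.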

Jensen sarcoma [3] = assay: Inhibition of growth of rat Jensen sarcoma cells assessed as new cells at 50 ug/ml after 72 hrs in presence of 18 ug/ml threonine and 26 ug/ml serine (reference value: 100%); assay type: functional; parameters: scale not given: the % may be the effect or the level left; summary of the method: as §1
Jensen sarcoma [4] = assay: Inhibition of growth of rat Jensen sarcoma cells assessed as new cells at 50 ug/ml after 72 hrs in presence of 50 ug/ml threonine and 26 ug/ml serine (reference value: 100%); assay type: functional; parameters: scale not given: the % may be the effect or the level left; summary of the method: as §1
Escherichia coli [5] = assay: Antimicrobial activity against Escherichia coli 9723 assessed as growth inhibition up to 300 ug/ml; assay type: functional, organism-based
Summary of the method: (§2)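 Microbial growth toxicity tested by typical microbial procedures; each isomer at concentrations up to 300 μg/ml.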

Escherichia coli [6] = assay: Antimicrobial activity against Escherichia coli W assessed as growth inhibition up to 300 ug/ml; assay type: functional; summary of the method: as §2
Enterococcus faecalis = assay: Antimicrobial activity against Streptococcus faecalis 8043 assessed as growth inhibition up to 300 ug/ml; assay type: functional, organism-based; summary of the method: as §2
[7] = test system: Leuconostoc mesenteroides; assay: Antimicrobial activity against Leuconostoc mesenteroides 10830 assessed as growth inhibition up to 300 ug/ml; assay type: functional; summary of the method: as §2
[8] = test system: Lactiplantibacillus plantarum; assay: Antimicrobial activity against Lactobacillus arabinosus 8014 assessed as growth inhibition up to 300 ug/ml; assay type: functional, organism-based; summary of the method: as §2
Jensen sarcoma [9] = assay: Inhibition of growth of rat Jensen sarcoma cells assessed as new cells at 50 ug/ml after 72 hrs in presence of 25 ug/ml threonine and 26 ug/ml serine (reference value: 100%); assay type: functional; parameters: scale not given: the % may be the effect or the level left; summary of the method: as §1

Structure (SMILES)	Rf [1]	Activity (Jensen sarcoma [2]) [%]	Activity (Jensen sarcoma [3]) [%]	Activity (Jensen sarcoma [4]) [%]	growth inhibition (GI) (Escherichia coli [5])	growth inhibition (GI) (Escherichia coli [6])	growth inhibition (GI) (Enterococcus faecalis)	growth inhibition (GI) [7]	growth inhibition (GI) [8]	Activity (Jensen sarcoma [9]) [%]
N[C@@]1(C(=O)O)CCC[C@@H]1O (relative stereo)	0.38	12	69	68	inactive	inactive	inactive	inactive	inactive	
C[C@@H](O)[C@H](N)C(=O)O [THREONINE]	0.54									
N[C@@]1(C(=O)O)CCC[C@H]1O (relative stereo)	0.45	12	68	68	inactive	inactive	inactive	inactive	inactive	
C[C@H](O)[C@H](N)C(=O)O	0.41									
NC1(C(=O)O)CCCC1 [CYCLOLEUCINE]		0								5
